Assay results reported in article PMC7931646 (The Journal of Experimental Medicine, 2021).

How the values were obtained:
[1] = Metabolite profile in hepatocytes; type: in vitro ADME; settings: metabolite profiling in five species (mouse, rat, dog, NHP, human)
Procedure, shortened: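 Test compound at 1 µM was incubated at 37°C for 4 h with cryopreserved hepatocytes from mouse, rat, dog, monkey or human. Metabolite masses and relative abundance came from HPLC/MS/MS peak areas. Structures were characterised by LC/MS/MS on a Q-Trap instrument.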

CYP450 2C9 = CYP450 2C9 (Homo sapiens, UniProt P11712); test: CYP450 inhibition, recombinant isoform; type: in vitro ADME
Chain of CYP450 2C9 (P11712 whole entry, canonical isoform): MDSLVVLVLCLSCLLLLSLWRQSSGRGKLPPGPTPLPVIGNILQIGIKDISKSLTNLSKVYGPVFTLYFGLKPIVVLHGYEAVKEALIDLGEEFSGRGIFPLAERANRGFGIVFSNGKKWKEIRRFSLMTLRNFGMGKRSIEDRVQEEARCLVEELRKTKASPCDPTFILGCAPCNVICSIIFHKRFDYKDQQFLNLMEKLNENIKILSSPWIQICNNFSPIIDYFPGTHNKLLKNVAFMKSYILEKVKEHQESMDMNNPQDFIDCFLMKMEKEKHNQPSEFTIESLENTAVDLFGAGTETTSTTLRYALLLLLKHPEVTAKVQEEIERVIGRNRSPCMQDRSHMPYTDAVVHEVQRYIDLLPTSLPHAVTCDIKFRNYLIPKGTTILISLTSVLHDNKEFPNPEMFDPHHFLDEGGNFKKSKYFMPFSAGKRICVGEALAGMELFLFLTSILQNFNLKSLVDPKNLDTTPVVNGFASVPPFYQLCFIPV

[2] = Plasma protein binding, equilibrium dialysis; type: in vitro ADME; settings: human
Procedure, shortened: (§1)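 Equilibrium dialysis of test compound in human, rat or mouse plasma against buffer across a semipermeable membrane. Compound concentrations in both compartments were measured by LC/MS, and percent bound was derived from them.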

[3] = tested on: S. typhimurium strains TA1535, TA1537, TA98, TA100 and E. coli strain WP2 (uvrA); test: GLP Salmonella–Escherichia coli/microsome plate incorporation; type: cell-based, Salmonella typhimurium; settings: two S. typhimurium strains (T98 and T100), only with Aroclor-induced rat liver S9
Procedure, shortened: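 GLP plate-incorporation mutagenicity test using S. typhimurium TA1535, TA1537, TA98 and TA100 and E. coli WP2 (uvrA). Each strain was run with and without a metabolic activation mix of Aroclor 1254–induced rat liver microsomes (S9). Read-out is revertant bacterial growth.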

hERG channel = hERG channel (Homo sapiens, UniProt Q12809); test: Patch-Xpress patch-clamp hERG assay in HEK-293 cells; type: cell-based
Chain of hERG channel (Q12809 whole entry, canonical isoform): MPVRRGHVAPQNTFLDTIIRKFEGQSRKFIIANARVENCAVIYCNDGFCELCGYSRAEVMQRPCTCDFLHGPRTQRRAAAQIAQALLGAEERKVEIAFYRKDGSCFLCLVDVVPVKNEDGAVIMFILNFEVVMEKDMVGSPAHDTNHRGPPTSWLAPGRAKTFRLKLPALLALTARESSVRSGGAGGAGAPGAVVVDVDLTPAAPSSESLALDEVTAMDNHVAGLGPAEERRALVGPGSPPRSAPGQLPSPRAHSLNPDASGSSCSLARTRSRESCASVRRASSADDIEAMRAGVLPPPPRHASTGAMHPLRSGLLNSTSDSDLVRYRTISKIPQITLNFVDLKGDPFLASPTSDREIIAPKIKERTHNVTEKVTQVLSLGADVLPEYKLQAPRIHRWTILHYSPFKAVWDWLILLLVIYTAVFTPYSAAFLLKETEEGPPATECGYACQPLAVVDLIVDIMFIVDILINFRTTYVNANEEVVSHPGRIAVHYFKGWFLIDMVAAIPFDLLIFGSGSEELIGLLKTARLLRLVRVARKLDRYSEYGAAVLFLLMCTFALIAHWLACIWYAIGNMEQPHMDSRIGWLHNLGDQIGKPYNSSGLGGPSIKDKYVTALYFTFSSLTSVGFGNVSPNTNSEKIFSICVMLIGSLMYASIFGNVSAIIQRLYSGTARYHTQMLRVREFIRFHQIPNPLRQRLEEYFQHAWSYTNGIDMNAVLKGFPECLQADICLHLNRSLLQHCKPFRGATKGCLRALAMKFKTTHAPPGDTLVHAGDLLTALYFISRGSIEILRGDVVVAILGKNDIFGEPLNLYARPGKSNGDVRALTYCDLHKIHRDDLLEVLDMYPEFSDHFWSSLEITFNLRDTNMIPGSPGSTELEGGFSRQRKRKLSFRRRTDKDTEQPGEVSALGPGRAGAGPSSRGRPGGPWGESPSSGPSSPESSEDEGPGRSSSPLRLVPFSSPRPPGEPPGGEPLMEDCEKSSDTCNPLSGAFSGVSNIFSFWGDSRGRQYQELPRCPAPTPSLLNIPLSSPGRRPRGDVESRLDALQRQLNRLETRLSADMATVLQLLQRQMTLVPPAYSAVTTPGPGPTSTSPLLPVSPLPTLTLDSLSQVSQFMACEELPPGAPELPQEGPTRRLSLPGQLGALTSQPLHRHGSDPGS

CYP450 2D6 = CYP450 2D6 (Homo sapiens, UniProt P10635); test: CYP450 inhibition, recombinant isoform; type: in vitro ADME
Chain of CYP450 2D6 (P10635 whole entry, canonical isoform): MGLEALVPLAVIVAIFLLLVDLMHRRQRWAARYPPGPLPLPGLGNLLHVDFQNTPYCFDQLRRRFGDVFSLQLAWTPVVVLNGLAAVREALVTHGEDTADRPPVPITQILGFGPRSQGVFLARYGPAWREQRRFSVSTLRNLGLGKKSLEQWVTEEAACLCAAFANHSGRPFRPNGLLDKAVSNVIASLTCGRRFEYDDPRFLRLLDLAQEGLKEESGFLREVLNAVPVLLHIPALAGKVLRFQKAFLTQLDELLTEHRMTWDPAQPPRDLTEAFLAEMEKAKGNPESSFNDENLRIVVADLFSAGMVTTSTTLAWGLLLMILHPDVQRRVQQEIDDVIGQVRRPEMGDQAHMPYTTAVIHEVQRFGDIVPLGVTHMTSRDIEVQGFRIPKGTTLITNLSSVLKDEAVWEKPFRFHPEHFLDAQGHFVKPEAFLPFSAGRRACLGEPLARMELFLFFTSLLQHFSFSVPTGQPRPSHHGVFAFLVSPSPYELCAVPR
Procedure, shortened: (§2)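 Recombinant human CYP450 isoforms were incubated with isoform-specific probe substrates; for CYP3A4 these were midazolam and testosterone. Inhibition was quantified by LC-MS/MS analysis of probe-substrate turnover.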

[4] = Plasma protein binding, equilibrium dialysis; type: in vitro ADME; settings: rat
Procedure, shortened: as §1

μ opioid receptors = μ opioid receptors (Homo sapiens, UniProt P35372); test: CEREP off-target radioligand binding panel; settings: read-out: inhibition of ligand binding
Chain of μ opioid receptors (P35372 whole entry): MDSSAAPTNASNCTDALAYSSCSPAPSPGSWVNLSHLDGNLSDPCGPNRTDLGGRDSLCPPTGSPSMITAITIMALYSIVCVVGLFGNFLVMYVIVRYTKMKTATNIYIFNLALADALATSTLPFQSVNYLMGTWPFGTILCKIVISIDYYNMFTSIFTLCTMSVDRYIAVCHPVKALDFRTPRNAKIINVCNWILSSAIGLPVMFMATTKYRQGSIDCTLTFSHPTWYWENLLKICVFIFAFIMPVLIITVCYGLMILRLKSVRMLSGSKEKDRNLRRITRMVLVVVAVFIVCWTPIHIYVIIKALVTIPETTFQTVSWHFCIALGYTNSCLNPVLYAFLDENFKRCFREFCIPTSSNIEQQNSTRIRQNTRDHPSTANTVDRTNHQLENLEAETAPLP
Procedure, shortened: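 CEREP secondary-pharmacology panel of 55 receptors, transporters and ion channels. Test compound at 10 µM was assessed for inhibition of binding of a radiolabelled reference ligand specific to each target. Result is percent inhibition of ligand binding.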

[5] = Human PK and 50% effective dose projection
cerebral amyloidosis = test: Immunohistochemistry of amyloid deposition; type: in vivo, mouse; settings: 25 mg/kg/d, 3 mo
Procedure, shortened: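 Female PSAPP mice began treatment at 90 or 180 d of age with vehicle (PEG 400/water/Tween 20) or test compound 25 mg/kg/d by oral gavage for 3 mo. Cerebral amyloid deposition in cortex and hippocampus was assessed by immunohistochemistry with anti-Aβ mAb 3D6, alongside Iba1 staining for microgliosis.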

[6] = GLP 28-d repeat-dose toxicity and in vivo micronucleus study in rats; design: species or system rat
[7] = 7-d dose range-finding toxicity and toxicokinetic study in rats; type: in vivo, rat
[8] = Necropsy, histopathology and weight gain in chronically treated PSAPP mice; type: in vivo, mouse; settings: chronic 25 mg/kg/d, 3 mo
Procedure, shortened: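 Female PSAPP mice, 9–10 per group, were dosed with vehicle (PEG 400/water/Tween 20) or test compound 25 mg/kg/d by oral gavage for 3 mo. Body weight was recorded three times weekly to monitor weight gain. Necropsy and histopathology followed the treatment period.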

CYP450 1A2 = target: T1, CYP450 1A2 (Homo sapiens, UniProt P05177); test: CYP450 inhibition, recombinant isoform; type: in vitro ADME
T1 sequence (P05177 1-516): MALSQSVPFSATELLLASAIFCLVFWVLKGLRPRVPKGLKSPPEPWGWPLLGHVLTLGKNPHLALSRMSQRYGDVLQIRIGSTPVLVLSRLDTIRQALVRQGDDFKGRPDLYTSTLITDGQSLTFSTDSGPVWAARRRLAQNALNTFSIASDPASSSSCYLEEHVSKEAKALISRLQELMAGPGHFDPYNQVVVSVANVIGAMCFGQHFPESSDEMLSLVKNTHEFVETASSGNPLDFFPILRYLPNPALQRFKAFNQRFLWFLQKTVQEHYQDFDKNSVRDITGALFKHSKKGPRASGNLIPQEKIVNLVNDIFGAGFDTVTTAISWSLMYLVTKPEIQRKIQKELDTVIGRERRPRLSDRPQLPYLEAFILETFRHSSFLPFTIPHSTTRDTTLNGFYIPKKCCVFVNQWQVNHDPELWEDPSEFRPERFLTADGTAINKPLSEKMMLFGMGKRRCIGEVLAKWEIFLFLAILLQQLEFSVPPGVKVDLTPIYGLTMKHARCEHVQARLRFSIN
Procedure, shortened: as §2

[9] = GLP cardiopulmonary safety pharmacology study in NHPs; type: in vivo, NHP; settings: NHPs, 10, 30 and 60 mg/kg
[10] = tested on: Pig-a mutant RBCs and RETs; test: GLP 28-d in vivo Pig-a gene mutation study in rats; design: species or system rat; settings: 28 d, 6, 20, 60 mg/kg/d (males), 3, 10, 30 mg/kg/d (females)
Procedure, shortened: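 GLP study in male and female Sprague-Dawley rats, n = 5 per dose per sex. Test compound in 15% Labrasol:85% water was given by oral gavage for 28 d at 0, 6, 20 or 60 mg/kg/d (males) or 0, 3, 10 or 30 mg/kg/d (females). Peripheral blood was then analysed by flow cytometry for % reticulocytes, mutant-phenotype RBC frequency and mutant-phenotype RET frequency.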

[11] = Kinetic solubility in simulated intestinal fluids; type: physicochemical
Procedure, shortened: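 Dissolved test compound concentration in FaSSIF or FeSSIF simulated intestinal fluids, determined by UV/Vis absorbance.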

[12] = Single-dose i.v./po PK in male CD-1 mice; type: in vivo, mouse; settings: for clearance: male, CD-1, mouse, plasma, iv, 1 mg/kg
Procedure, shortened: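 CD-1 mice received a single i.v. dose of 1 mg/kg (n = 12) or an oral gavage dose of 5 mg/kg (n = 12). Brains were collected at 1, 4, 8 and 12 h. Oral bioavailability came from i.v./po comparison; fabs came from kinetic analysis.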

COc1nc(-c2cc(C)c(N[C@@H](C)c3cc(F)cc(F)c3)nn2)ccc1-n1cnc(C)c1 [Compound 2, (S)-N-(1-(3,5-difluorophenyl)ethyl)-6-(6-methoxy-5-(4-methyl-1H-imidazol-1-yl)pyridin-2-yl)-4-methylpyridazin-3-amine]
major metabolites [1]: no major metabolites
unique human metabolites [1]: absence of any unique human metabolites
IC50 (CYP450 2C9): 4.4 µM
% PPB H [2]: 99.8%
GLP Ames bacterial mutagenicity result [3]: positive
IC50 (hERG channel): 7.3 µM
safety margin between Aβ42 IC50 and hERG IC20 (hERG channel): > 100 fold
IC20 (hERG channel; human, HEK-293 cells expressing hERG): 1.3 µM
IC50 (CYP450 2D6): 11 µM
% PPB R [4]: 99.9%
inhibition at 10 µM (μ opioid receptors): > 50%
fabs in humans (expected) [5]: ~90%
predicted human CL ([5]; allometric scaling from mouse, rat, NHP): ~5 mL/min/kg
AUC ([5]; human, plasma): 4.32 µg·h/mL
attenuation of cerebral amyloidosis (mAb 3D6), cortex and hippocampus (cerebral amyloidosis; 6-mo-old PSAPP mice (prophylactic group), P < 0.01): greater than twofold
cerebral amyloidosis (mAb 3D6), cortex and hippocampus, vs vehicle (cerebral amyloidosis; 9-mo-old PSAPP mice (disease-modifying group), P < 0.03): statistically significant decrease
safety margin based on comparison of systemic exposures ([6]; AUC at rat NOAEL vs predicted human AUC at 100 mg): more than 130 fold
AUC ([6]; male, rat, in vivo, 60 mg/kg): 586 µg·h/mL
NOAEL at 28 d ([6]; rat, in vivo): 60 mg/kg
GLP 28-d repeat-dose toxicity and in vivo micronucleus study ([6]; rats, data not shown): negative
NOAEL at 7 d ([7]; both, Sprague-Dawley, rat, in vivo): ≥ 50 mg/kg
safety margin over the efficacious dose (5 mg/kg) ([7]; rats, 7-d DRF): 10–20 fold
full-body necropsy and histopathology [8]: no overt evidence of toxicity
weight gain ([8]; data not shown): no significant effect on weight gain
IC50 (CYP450 1A2): 12 µM
effect on electrocardiogram parameters, including corrected QT interval [9]: no significant effect
in vivo mutagenicity (Pig-a mutant RBCs and RETs) [10]: negative
FaSSIF dissolved compound concentration ([11]; FaSSIF pH 6.5, UV/Vis absorbance): 80
FeSSIF dissolved compound concentration ([11]; FeSSIF pH 5.8, UV/Vis absorbance): 79
clearance ([12]; CL, mice): 8 mL/min/kg
clearance ([12]; Cl, male CD-1 mice): 8.05 mL/min/kg
CL as percent of reported hepatic blood flow ([12]; mice, hepatic blood flow 95 ml/min/kg): < 10%
fraction of dose absorbed from intestinal lumen (fabs) ([12]; mice, kinetic analysis): ~90%
